Measured values taken from ChEMBL document CHEMBL1938298, “Synthesis and characterization of [¹²⁵I]2-iodo N-[(S)-{(S)-1-methylpiperidin-2-yl}(phenyl)methyl]3-trifluoromethyl-benzamide as novel imaging probe for glycine transporter 1” (Bioorg Med Chem, 2011).
Calls of active or inactive are those of the source. The calls are words filed in the database; no cut-off is given here.

How the values were obtained:
[1] = target: T1, Sodium- and chloride-dependent glycine transporter 1 (Rattus norvegicus) (UniProt P28572); experiment: Binding affinity to GlyT1 in rat brain striatum at 0.03 to 0.04 nM preincubated for 20 mins in binding buffer before compound addition measured after 30 mins by autoradiography in presence of 0.01 mM GlyT1 inhibitor HPCP relative to control; assay type: tissue-based; conditions: tested as the 125I-labelled form
T1 sequence (whole entry): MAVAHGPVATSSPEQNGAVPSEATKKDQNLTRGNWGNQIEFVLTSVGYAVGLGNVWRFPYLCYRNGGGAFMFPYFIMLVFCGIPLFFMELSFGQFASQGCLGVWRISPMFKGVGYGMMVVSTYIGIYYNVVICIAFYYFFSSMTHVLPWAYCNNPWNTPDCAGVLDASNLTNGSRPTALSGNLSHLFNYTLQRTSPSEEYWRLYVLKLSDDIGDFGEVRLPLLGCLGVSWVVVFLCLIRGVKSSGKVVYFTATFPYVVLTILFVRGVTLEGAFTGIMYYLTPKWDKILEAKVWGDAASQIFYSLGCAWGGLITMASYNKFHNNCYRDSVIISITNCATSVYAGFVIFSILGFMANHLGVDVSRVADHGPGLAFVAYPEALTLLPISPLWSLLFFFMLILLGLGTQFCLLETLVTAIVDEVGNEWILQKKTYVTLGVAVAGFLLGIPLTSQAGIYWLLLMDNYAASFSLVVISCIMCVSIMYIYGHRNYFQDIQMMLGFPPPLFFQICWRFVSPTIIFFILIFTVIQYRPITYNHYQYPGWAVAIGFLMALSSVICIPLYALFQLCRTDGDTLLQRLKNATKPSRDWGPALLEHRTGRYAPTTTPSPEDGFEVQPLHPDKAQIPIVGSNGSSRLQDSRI

[2] = target: T1, Sodium- and chloride-dependent glycine transporter 1 (Rattus norvegicus); experiment: Binding affinity to GlyT1 in rat brain thalamus at 0.03 to 0.04 nM preincubated for 20 mins in binding buffer before compound addition measured after 30 mins by autoradiography in presence of 0.01 mM GlyT1 inhibitor ALX5407 relative to control; assay type: tissue-based; conditions: tested as the 125I-labelled form
[3] = target: T1, Sodium- and chloride-dependent glycine transporter 1 (Rattus norvegicus); experiment: Binding affinity to GlyT1 in rat brain thalamus at 0.03 to 0.04 nM preincubated for 20 mins in binding buffer before compound addition measured after 30 mins by autoradiography in presence of 0.01 mM GlyT2 inhibitor ORG25543 relative to control; assay type: tissue-based; conditions: tested as the 125I-labelled form
[4] = system: Mus musculus; experiment: In vivo binding affinity to GlyT1 in ddY mouse brain cortex at 33.3 kBq, iv after 30 mins in presence of SSR504734 2 mg/kg, iv administered 15 mins prior to compound administration relative to control; assay type: functional, organism-based; design: dose 2 mg/kg; conditions: tested as the 125I-labelled form
In short: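 Blocking study in male ddY mice (6 weeks, 30–35 g). The blocker (2 mg/kg in 30% DMSO/saline) was injected i.v. 15 min before about 33.3 kBq [125I]tracer i.v.; mice were killed at 30 or 60 min. Brains were divided into cortex, corpus callosum, hippocampus, thalamus, midbrain, medulla and cerebellum, weighed and gamma-counted as % dose/g. Values are mean ± SD, n = 5–6, compared to control by Kruskal–Wallis with Dunn's post-test.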

[5] = system: Mus musculus; experiment: In vivo binding affinity to GlyT1 in ddY mouse brain midbrain at 33.3 kBq, iv after 30 mins in presence of SSR504734 2 mg/kg, iv administered 15 mins prior to compound administration relative to control; assay type: functional, organism-based; design: dose 2 mg/kg; conditions: tested as the 125I-labelled form
[6] = target: T1, Sodium- and chloride-dependent glycine transporter 1 (Rattus norvegicus); experiment: Binding affinity to GlyT1 in rat brain medullary region at 0.03 to 0.04 nM preincubated for 20 mins in binding buffer before compound addition measured after 30 mins by autoradiography in presence of 0.01 mM NMDA receptor glycine site antagonist L-701,324 relative to control; assay type: tissue-based; conditions: tested as the 125I-labelled form
In short: (§1)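 Rat brain sagittal sections (20 µm) preincubated 20 min at 25 °C in Tris-HCl buffer pH 7.5 (NaCl, KCl, MgCl2, CaCl2), then 30 min at 25 °C with [125I] tracer (100 kBq, 0.03–0.04 nM) plus competitor (10 µM; glycine 1 or 10 mM). Cold washes, imaging plate 3 days, ROI PSL minus background per mm². % control from ≥triplicate slices, three rats.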

[7] = target: T1, Sodium- and chloride-dependent glycine transporter 1 (Rattus norvegicus); experiment: Binding affinity to GlyT1 in rat brain hippocampus at 0.03 to 0.04 nM preincubated for 20 mins in binding buffer before compound addition measured after 30 mins by autoradiography in presence of 0.01 mM NMDA receptor glycine site antagonist L-701,324 relative to control; assay type: tissue-based; conditions: tested as the 125I-labelled form; in short: as §1
[8] = target: T1, Sodium- and chloride-dependent glycine transporter 1 (Rattus norvegicus); experiment: Binding affinity to GlyT1 in rat brain cerebral cortex at 0.03 to 0.04 nM preincubated for 20 mins in binding buffer before compound addition measured after 30 mins by autoradiography in presence of 10 mM GlyT1 substrate glycine relative to control; assay type: tissue-based; conditions: tested as the 125I-labelled form; in short: as §1
[9] = target: T1, Sodium- and chloride-dependent glycine transporter 1 (Rattus norvegicus); experiment: Binding affinity to GlyT1 in rat brain corpus callosum at 0.03 to 0.04 nM preincubated for 20 mins in binding buffer before compound addition measured after 30 mins by autoradiography in presence of 0.01 mM GlyT1 inhibitor SSR504734 relative to control; assay type: tissue-based; conditions: tested as the 125I-labelled form; in short: as §1
[10] = target: T1, Sodium- and chloride-dependent glycine transporter 1 (Rattus norvegicus); experiment: Binding affinity to GlyT1 in rat brain corpus callosum at 0.03 to 0.04 nM preincubated for 20 mins in binding buffer before compound addition measured after 30 mins by autoradiography in presence of GlyT1 inhibitor N-Me-SSR504734 relative to control; assay type: tissue-based; conditions: tested as the 125I-labelled form; in short: as §1
[11] = target: T1, Sodium- and chloride-dependent glycine transporter 1 (Rattus norvegicus); experiment: Binding affinity to GlyT1 in rat brain corpus callosum at 0.03 to 0.04 nM preincubated for 20 mins in binding buffer before compound addition measured after 30 mins by autoradiography in presence of 0.01 mM GlyT1 inhibitor HPCP relative to control; assay type: tissue-based; conditions: tested as the 125I-labelled form; in short: as §1
[12] = system: Kidney; experiment: Drug uptake in ddY mouse kidney at 11.1 kBq, iv after 30 min by gamma counting; assay type: ADME, organism-based; conditions: in vivo, 0.5 h
In short: (§2)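 Male ddY mice (6 weeks, 30–35 g) were given about 11.1 kBq of [125I]tracer in 0.1 mL i.v. via the tail vein. At each time point the animals were killed and organs dissected, weighed and gamma-counted. Uptake is expressed as % injected dose per gram of tissue, mean ± SD, n = 5–6.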

[13] = system: Kidney; experiment: Drug uptake in ddY mouse kidney at 11.1 kBq, iv after 180 min by gamma counting; assay type: ADME, organism-based; conditions: in vivo, 3 h; in short: as §2
[14] = system: Mus musculus; experiment: In vivo binding affinity to GlyT1 in ddY mouse brain medullary region at 33.3 kBq, iv after 30 mins in presence of N-Me-SSR504734 2 mg/kg, iv administered 15 mins prior to compound administration relative to control; assay type: functional, Medulla of organ
In short: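 Male ddY mice (6 W, 30–35 g) were given [125I]5 (ca. 33.3 kBq, 0.1 mL) iv via tail vein. Blocker (2 mg/kg in 30% DMSO/saline) was given iv 15 min before the tracer. Mice were killed 30 or 60 min after injection and the brain regions were dissected and weighed. Gamma counting gave % dose/g, compared with control; n = 5–6.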

[15] = system: Pancreas; experiment: Drug uptake in ddY mouse pancreas at 11.1 kBq, iv after 0.5 min by gamma counting; assay type: ADME, organism-based; conditions: in vivo; in short: as §2
[16] = system: Brain; experiment: Drug uptake in ddY mouse brain at 11.1 kBq, iv after 5 min by gamma counting; assay type: ADME, organism-based; conditions: in vivo
In short: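 Male ddY mice (6 weeks, 30–35 g) received about 11.1 kBq [125I]tracer in 0.1 mL i.v. via tail vein. Killed at set times, organs dissected and weighed, radioactivity gamma counted. Reported as % injected dose/g tissue, mean ± SD, n = 5–6.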

| SMILES | Activity [1] [%] | Activity [2] [%] | Activity [3] [%] | Activity [4] | Activity [5] | Activity [6] [%] | Activity [7] [%] | Activity [8] [%] | Activity [9] [%] | Activity [10] [%] | Activity [11] [%] | Drug uptake [12] [% ID/g] | Drug uptake [13] [% ID/g] | Activity [14] [%] | Drug uptake [15] [% ID/g] | Drug uptake [16] [% ID/g] |
| --- | --- | --- | --- | --- | --- | --- | --- | --- | --- | --- | --- | --- | --- | --- | --- | --- |
| CN1CCCC[C@H]1[C@@H](NC(=O)c1cccc(C(F)(F)F)c1I)c1ccccc1 | 31.8 | 33.2 | 99.7 | inactive | inactive | 104 | 90.9 | 43.7 | 21.8 | 20.2 | 19.7 |  |  |  |  |  |
| CN1CCCC[C@H]1[C@@H](NC(=O)c1cccc(C(F)(F)F)c1[125I])c1ccccc1 |  |  |  |  |  |  |  |  |  |  |  | 10.22 | 6.97 | 59 | 1.18 | 1.33 |
